Data reported in ChEMBL document CHEMBL1150125, “Antiplasmodial activity of alkaloids from various strychnos species” (J Nat Prod, 2002).

Legend:
[1] = Selectivity index, ratio of IC50 for human HCT116 cells to IC50 for chloroquine-sensitive Plasmodium falciparum FCA 20/ Ghana; type: toxicity, cell-based, HCT-116; settings: HCT116 cells versus Plasmodium falciparum FCA 20/Ghana, read-out: Ratio IC50
How it was run: (§1)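 Selectivity index = IC50 in HCT-116 cells / IC50 in P. falciparum. Cell IC50: 5000 HCT-116 cells per well with drug, DMSO controls, 72 h incubation, then WST-1 for 30 min at 37 °C. Absorbance read against a cell-free blank and expressed as percent of control. Two independent experiments, each in triplicate, means ± SEM.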

HCT-116 = test: Cytotoxicity against human HCT116 cells after 72 hrs by WST1 assay; type: cell-based; settings: HCT-116, 72 h
How it was run: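 HCT-116 colon cancer cells were seeded at 5000 per well in medium containing the test drugs, with matched DMSO controls. After 72 h, WST-1 was added for 30 min at 37 °C. Absorbance was read against a cell-free medium plus WST-1 blank and expressed as percent of control. Two independent experiments were run, each in triplicate, and means ± SEM were calculated.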

Plasmodium falciparum [2] = test: Antiplasmodial activity against chloroquine-sensitive Plasmodium falciparum FCA 20/ Ghana by [3H]hypoxanthine uptake; type: functional, organism-based
How it was run: (§2)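 Asexual erythrocytic stages kept in continuous culture (Trager and Jensen method). Each sample run as eight 4-fold dilutions, final 20 to 0.0012 µg/mL, in duplicate. IC50 and IC90 derived; number of independent experiments per value given separately.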

Plasmodium falciparum [3] = test: Antiplasmodial activity against chloroquine-resistant Plasmodium falciparum W2/Indochina by [3H]hypoxanthine uptake; type: functional, organism-based; how it was run: as §2
[4] = Selectivity index, ratio of IC50 for human HCT116 cells to IC50 for chloroquine-resistant Plasmodium falciparum W2/Indochina; type: toxicity, cell-based, HCT-116; settings: HCT116 cells versus Plasmodium falciparum W2/Indochina, read-out: Ratio IC50; how it was run: as §1
[5] = Selectivity index, ratio of IC50 for human HCT116 cells to IC50 for moderately chloroquine-resistant Plasmodium falciparum FCB1-R/Colombia; type: toxicity, cell-based, HCT-116; settings: HCT116 cells versus Plasmodium falciparum FCB1-R/Colombia, read-out: Ratio IC50; how it was run: as §1
Plasmodium falciparum [6] = test: Antiplasmodial activity against chloroquine-resistant Plasmodium falciparum FCB1-R/Colombia by [3H]hypoxanthine uptake; type: functional, organism-based; how it was run: as §2
[7] = Plasmodium falciparum, FCA 20/ Ghana
[8] = Plasmodium falciparum, W2/Indochina
[9] = Plasmodium falciparum, FCB1-R/Colombia

Row | SMILES | selectivity ratio [1] | IC50 (HCT-116) [µM] | IC50 (Plasmodium falciparum [2]; [7]) [µM] | IC90 (Plasmodium falciparum [2]; [7]) [µM] | IC50 (Plasmodium falciparum [3]; [8]) [µM] | IC90 (Plasmodium falciparum [3]; [8]) [µM] | selectivity ratio [4] | selectivity ratio [5] | IC50 (Plasmodium falciparum [6]; [9]) [µM] | IC90 (Plasmodium falciparum [6]; [9]) [µM] | IC50 (Plasmodium falciparum [3]) [µM] | IC50 (Plasmodium falciparum [2]) [µM] | IC90 (Plasmodium falciparum [2]) [µM] | IC90 (Plasmodium falciparum [3]) [µM] | IC50 (Plasmodium falciparum [6]) [µM] | IC90 (Plasmodium falciparum [6]) [µM]
1 | C/C=C1/CN2CC[C@]34c5ccccc5N5C(=O)C([C@H]6C[C@]78c9ccccc9N9C(=O)C=C[C@@H]([C@H]97)[C@H]7C[C@@H]8N6C/C7=C/C)=C[C@H]([C@H]53)[C@H]1C[C@H]24 [SUNGUCINE] | 0.79 | 6.2 | 7.82 | 26.3 | 10.1 | 33.2 | 0.611 |  |  |  |  |  |  |  |  | 
2 | C/C=C1/CN2[C@@H](C3=C[C@@H]4[C@@H]5N(C3=O)c3ccccc3[C@@]53CCN5C/C(=C/CO)[C@@H]4C[C@H]53)C[C@@]34c5ccccc5N5C(=O)CC=C([C@H]1C[C@H]23)[C@H]54 | 19.1 | 16.2 | 0.847 | 4.35 | 0.14 | 1.35 | 115 | 78.3 | 0.207 | 1.47 |  |  |  |  |  | 
3 | CC1C2=CN3CCc4c([nH]c5ccc(O)cc45)C3CC2CC2NCCC3c4ccccc4N1C23 (stereo in doubt; 64) [JANUSSINE A] |  |  | 9.55 | 30.9 |  | 27.6 |  |  | 15.9 | 28.3 | 12.7 |  |  |  |  | 
4 | C/C=C1\CN2CC[C@]34c5ccccc5N5[C@@H]6O[C@H]([C@H]([C@H]53)[C@H]1C[C@H]24)N1c2ccccc2[C@]23CCN4C/C(=C/C)[C@H](C[C@H]42)[C@H]6[C@H]13 (stereo in doubt; 52) [MATOPENSINE] | 9.59 | 12 |  |  |  |  | 49.5 | 33.1 |  |  | 0.243 | 1.25 | 6.63 | 7.74 | 0.362 | 4.11
5 | CC[C@H]1CN2CCC3c4ccccc4NC3[C@@H]2C[C@@H]1C[C@H]1NCCc2c1[nH]c1ccccc21 (stereo not given in full) [OCHROLIFUANINE A] | 136 | 16.1 | 0.118 | 0.495 | 0.492 | 1.38 | 32.8 | 60.7 | 0.266 | 1.02 |  |  |  |  |  | 
6 | C/C=C1/CN2CCc3c([nH]c4ccccc34)[C@@H]2C[C@@H]1C1=CN2c3ccccc3[C@@]34CCN5CC6=CCO[C@@H]1[C@@H]([C@H]23)[C@H]6C[C@H]54 [LONGICAUDATINE] | 4.59 | 4.93 | 0.986 | 3.87 | 0.569 | 4.83 | 7.96 | 8.81 | 0.56 | 3.64 |  |  |  |  |  | 
7 | C=C1c2[nH]c3ccccc3c2CCN2C[C@H](CC)CC[C@H]12 [NGOUNIENSINE] |  |  | 26.8 | 71 | 20.2 | 70.1 |  |  | 17.8 | 62.8 |  |  |  |  |  | 
8 | C=CC1CN2CC[C@@]34c5cc(C(C)C6=CN7CC[C@]89c%10ccccc%10N[C@H]8[C@@H](CO)[C@H]6C[C@H]79)ccc5N[C@@H]3[C@@H](CO)[C@@H]1C[C@@H]24 (stereo in doubt; 67) [PANGANENSINE X] |  |  | 10.4 |  |  | 78.7 |  |  |  |  | 17.4 |  | 68.2 |  | 13.5 | 43.7
9 | C[C@@H]1CC[C@H]2[C@@H](C)C(=O)O[C@@H]3O[C@@]4(C)CC[C@@H]1[C@]32OO4 [ARTEMISININ] |  |  |  |  | 0.002 | 0.017 |  |  | 0.005 | 0.013 |  |  |  |  |  | 
10 | C/C=C1/CN2CC[C@@]34c5ccccc5N5C([C@H]6[C@@H]7N(C(C)=O)c8ccccc8[C@@]78CCN7C/C(=C/C)[C@@H]6C[C@H]78)OC=C([C@H]1C[C@H]23)[C@H]54 (stereo not given in full) |  |  | 4.58 | 18.7 | 3.31 | 18.5 |  |  | 2.12 | 7.13 |  |  |  |  |  | 
11 | c1ccc2c(c1)C[C@H]1C3Nc4ccccc4C3CCN1C2 (stereo not given in full) |  |  | 11.3 | 42.2 | 18.3 | 89.5 |  |  | 12.9 | 47.4 |  |  |  |  |  | 
12 | CCN(CC)CCCC(C)Nc1ccnc2cc(Cl)ccc12 (stereo not given) [CHLOROQUINE] |  | 33.7 |  | 0.071 |  | 1.75 |  |  |  | 0.084 |  |  |  |  |  | 
13 | C/C=C1/CN2CCc3c([nH]c4ccccc34)[C@@H]2C[C@@H]1Cc1nccc2c1[nH]c1ccccc12 [USAMBARENSINE] |  |  |  | 4.41 | 0.594 | 4.83 |  |  |  |  |  |  |  |  |  | 
14 | C/C=C1/CN2CCc3c([nH]c4ccccc34)[C@@H]2C[C@@H]1C1CCC([C@H]2C[C@H]3c4[nH]c5ccccc5c4CCN3C/C2=C/C)C1 (stereo not given in full) [STRYCHNOFURANINE] |  |  | 4.11 | 15 | 2.8 | 16 |  |  | 10.8 | 33.5 |  |  |  |  |  | 
15 | C/C=C1/CN2CCc3c([nH]c4ccccc34)[C@@H]2C[C@@H]1C1=CN2c3ccccc3[C@]34CCN5C/C(=C/CO)[C@H](C[C@H]53)[C@@H]([C@@H]1O)[C@H]24 [TETRADEHYDROLONGICAUDATINE Y] |  |  | 1.24 | 7.97 | 0.958 | 12.1 |  |  |  |  |  |  |  |  |  | 
16 | C[C@@H]1OC[C@H]2[C@@H]3C[C@H]4N(CC[C@]45c4ccccc4N[C@H]25)/C(=C/C2=CN4CC[C@]56c7ccccc7N[C@H]5[C@H](CO)[C@H]2C[C@H]46)[C@@H]31 |  |  | 9.77 | 17.7 | > 20 |  |  |  | 5.27 | 12.7 |  |  |  |  |  | 
17 | CN1CCC2c3ccccc3N3C2[C@@H]1C[C@@H](C1=CCOC1=O)C[C@@H]3O (stereo not given in full) [AKAGERINE LACTONE] |  |  | 17 | 60.7 | 25.9 | 53.3 |  |  | 27.5 | 55.2 |  |  |  |  |  | 
18 | C=C[C@H]1CN2CCc3c([nH]c4ccccc34)[C@@H]2C[C@@H]1C[C@H]1c2[nH]c3ccccc3c2CCN1C [USAMBARINE] |  |  | 2.5 | 9.21 | 2.36 | 7.29 |  |  |  |  |  |  |  |  |  | 
19 | C=CC1CN2CC[C@@]34c5cc(C(C)C6=CN7CC[C@]89c%10ccccc%10N[C@H]8[C@@H](CO)[C@H]6C[C@H]79)ccc5N[C@@H]3[C@@H](CO)[C@@H]1C[C@@H]24 (stereo in doubt; 68) [PANGANENSINE X] |  |  |  | 34.8 | 17 |  |  |  | 12.9 | 26.1 |  | 14.9 |  | 85.8 |  | 
20 | C=C1c2[nH]c3ccccc3c2CCN2C[C@@H](CC)CC[C@H]12 [EPINGOUNIENSINE] |  |  | 7.8 | 26.9 | 15.8 | 52.8 |  |  | 16.3 | 49.7 |  |  |  |  |  | 
21 | C/C=C1/CN2[C@@H](C3=C[C@@H]4[C@@H]5N(C3=O)c3ccccc3[C@@]53CCN5C/C(=C/C)[C@@H]4C[C@H]53)C[C@@]34c5ccccc5N5C(=O)CC=C([C@H]1C[C@H]23)[C@H]54 [ISOSUNGUCINE] |  |  | 1.32 | 7.06 | 0.265 | 1.72 |  |  |  |  |  |  |  |  |  | 
22 | C/C=C1\CN2CCC3c4ccccc4NC3[C@@H]2C[C@@H]1CC1=NCCc2c1[nH]c1ccccc21 (stereo not given in full) [DIHYDROUSAMBARENSINE] | 14 | 12 | 0.857 | 2.49 | 0.032 | 4.68 | 375 |  |  |  |  |  |  |  |  | 
23 | C/C=C1\CN2CC[C@]34c5ccccc5N5[C@@H]6O[C@H]([C@H]([C@H]53)[C@H]1C[C@H]24)N1c2ccccc2[C@]23CCN4C/C(=C/C)[C@H](C[C@H]42)[C@H]6[C@H]13 (stereo in doubt; 53) [MATOPENSINE] |  |  |  |  |  |  |  |  |  |  | 8.66 | 13.2 | 73.3 | 86.7 | 4.67 | 24.8
24 | C=C[C@H]1CN2CC[C@H]1C[C@H]2[C@H](O)c1ccnc2ccc(OC)cc12 [QUININE] |  |  | 0.269 | 1.91 | 0.413 | 1.72 |  |  | 0.2 | 2.74 |  |  |  |  |  | 
25 | CC1C2=CN3CCc4c([nH]c5ccc(O)cc45)C3CC2CC2NCCC3c4ccccc4N1C23 (stereo in doubt; 65) [JANUSSINE A] |  |  |  |  |  |  |  |  |  |  | 4.75 | 12.6 | 34.9 | 27.8 | 17 | 33.1
26 | C/C=C1/CN2CCc3c([nH]c4ccccc34)[C@@H]2C[C@@H]1C1=CN2c3ccccc3[C@]34CCN5C/C(=C/C)[C@H](C[C@H]53)[C@@H]([C@@H]1O)[C@H]24 [LONGICAUDATINE F] |  |  | 7.7 | 26.7 | 9.58 | 28.1 |  |  | 11.7 | 33.4 |  |  |  |  |  | 
